We go through 3 compounds from paper PMC3163381 (Biochemistry, 2011).

The subject of one data set is MscS. Nature of the data set: Patch-clamp of MscS in giant spheroplast patches, activation midpoint. The class given is biochemical, E. coli. In short, it runs like this: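 Giant spheroplasts from cephalexin-treated E. coli MJF 465 (mscS/mscK/mscL) expressing WT MscS. Excised inside-out patches in symmetrical 200mM KCl, 45mM MgCl2, 5mM CaCl2, 5mM HEPES (pH 7.4, KOH); bath had 400mM sucrose added. Test compound was perfused into the bath (cytoplasmic side). p0.5 was taken from 1 s pressure ramps, first within 1 min, then tracked over time, and normalized to pre-addition control.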
A general note: The patch-clamp technique gives a direct electrical read-out from membranes.

Data set [1] can be described thus: Stability of AI-1 in water and phosphate buffer. The class given is physicochemical. The essentials:
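Test compound was held in deionized water and in phosphate buffer at pH 7.4, and followed over several days. Half-life was determined in the buffer.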

The nature of data set [2]: Pressure-area isotherms of lipid monolayers with the substance in the subphase. The class given is physicochemical, Escherichia coli. The settings on record: for increase in the lipid molecular area: 1 mM in subphase, at 35 mN/m (monolayer-bilayer equivalence pressure).
Data set [3] in a line: Surface tension measurements at the air-water interface. The settings on record: for surface activity at the air-water interface: result in words. In kind it is physicochemical.
The nature of data set [4]: Solubility and stock solution observations in aqueous solution. The settings on record: result in words.

By half-life is commonly meant the time in which the quantity being followed falls by half. As to `CCCCCCCC(=O)CC(=O)N[C@H]1CCOC1=O` [AI-1, N-(3-Oxodecanoyl)-L-homoserine lactone], the “shift of MscS p0.5 toward higher tension” value in the data set on MscS (1 mM AI-1 from cytoplasmic side, relative to untreated control) is on record as at most 23%. For the same compound, in data set [1] (deionized water, result in words), the “stability in pure water” value is given as “stable in pure water in the course of several days”. The same compound gave a half-life in data set [1] (phosphate buffer at pH 7.4) of 130 h. Moreover, the “lateral pressure increase in monolayers” value in data set [2] (at lipid area of 68–70 Å^2, Fig. 4A) was ~ 5 mN/m. Also, the “Γ, surface excess” value in data set [3] (Gibbs isotherm fit, 100 mM KCl, 5 mM HEPES pH 7.4) is given as 3.4*10^−6 mol/m^2. Moreover, in data set [3] (air-water interface, from Gibbs isotherm fit), the “AS, molecular area at the surface” value stood at 49 Å^2. Moreover, the “decrease of surface tension of the solution” value in data set [3] (at 1–5 mM, aqueous buffer pH 7.4) is given as ~ 17 mN/m. The “log Kmemb, membrane partitioning coefficient” value in data set [3] (calculated from AS and KAW according to Suomalainen) is on record as 1.94. Further, the “KAW, propensity toward air-water interface” value in data set [3] (extrapolated Gibbs isotherm fit, pH 7.4) is 5600 M⁻¹.
Turning to `CC(=O)C(=O)C(O)CO` (centres unmarked) [AI-2 (Methyl), 4,5-dihydroxy-2,3-pentanedione], in the data set with MscS (up to 1 mM in the bath, result in words, listed as AI-2), the “effect on the activation midpoint of MscS” value was “no detectable shifts”. Besides, the “increase in the lipid molecular area” value in data set [2] worked out at 2%. In data set [3], the “surface activity at the air-water interface” value is “did not show any appreciable surface activity”.
Turning to `c1ccc2[nH]ccc2c1` [Indole], in the data set on MscS (2.5 mM indole, after return), the “level at which p0.5 stabilizes above the control” value is on record as ~ 4%. Also, in the data set on MscS (2.5 mM indole, cytoplasmic side, naive patch), the “transient shift of MscS activation curve towards higher tension” value is on record as ~ 20%. Besides, the “solubility in aqueous solution” value in data set [4] is “limited solubility”. Besides, the “increase in the lipid molecular area” value in data set [2] turned out to be 5%. Moreover, the “surface activity at the air-water interface” value in data set [3] was “did not show any appreciable surface activity”.
